Reference: ChEMBL document CHEMBL1949512, “RO4383596, an orally active KDR, FGFR, and PDGFR inhibitor: synthesis and biological evaluation” (Bioorg Med Chem, 2005)

What was measured:
Mus musculus [1] = test: Dose normalized AUC in […] mouse at 100 mg/kg, po; type: ADME, organism-based; set-up: dose 100 mg/kg, route oral; settings: in vivo
Method in brief: (§1)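 A separate group of female mice received one 100 mg/kg oral dose. Median PK parameters were calculated for that cohort.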

[2] = Tmax in C57/BL6 mouse at 25 mg/kg, po bid for 5 days; type: ADME, organism-based; set-up: dose 25 mg/kg, route oral; settings: in vivo
Method in brief: (§2)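 Female C57/BL6 mice were dosed orally twice daily for 5 days with a suspension in 2% Klucel LF/0.1% Tween 80 in water. Six mice per dose were split into two subgroups of three, each sampled at alternate time points. Retro-orbital blood was taken at 0, 1, 4 and 8 h post-dose into EDTA, and plasma was analysed by LC-MS/MS. Parameters come from mean concentrations; AUC0–8h by linear trapezoidal rule; Cmax and Tmax as observed.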

[3] = molecular target: Epidermal growth factor receptor (Homo sapiens, UniProt P00533); test: Inhibition of human recombinant His-tagged intracellular domain of EGFR using biotin-EEEEYFELV as substrate by HTRF assay
[4] = Tmax in […] mouse at 100 mg/kg, po; type: ADME, organism-based; set-up: dose 100 mg/kg, route oral; settings: in vivo; method in brief: as §1
[5] = Volume of distribution at steady state in Wistar rat at 5 mg/kg, iv; type: ADME, organism-based; set-up: dose 5 mg/kg, route intravenous; settings: in vivo, read-out: Vdss
Method in brief: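 Single 5 mg/kg iv dose to Wistar rats via femoral arterial catheter, vehicle 2% DMA, 10% PEG400, 88% of 40% HPBCD in water, 2.5 mL/kg. Jugular blood at 1, 7, 15, 30 min and 1, 3, 6, 12, 24 h; plasma by LC-MS/MS. Vdss by non-compartmental analysis per animal, averaged.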

[6] = molecular target: Protein kinase C delta type (Homo sapiens, UniProt Q05655); test: Inhibition of PKCdelta by IMAP assay
Method in brief: (§3)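 IMAP fluorescence-polarization assay, in which phosphorylated fluorescent peptide substrates bind immobilized metal beads. Reactions ran at ATP three times Km.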

[7] = Half life in Wistar rat at 5 mg/kg, iv; type: ADME, organism-based; set-up: dose 5 mg/kg, route intravenous; settings: in vivo
Method in brief: (§4)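 Wistar rats received one dose, either iv 5 mg/kg via femoral arterial catheter (2% DMA/10% PEG400/88% of 40% HPBCD) or po 50 mg/kg (2% Klucel LF/0.1% Tween 80). Blood came from an implanted jugular catheter, up to 24 h (iv) or 48 h (po), into EDTA. Plasma LC-MS/MS; individual non-compartmental parameters were averaged.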

[8] = Oral bioavailability in athymic nude mouse at 50 mg/kg; type: ADME, organism-based; settings: in vivo
Method in brief: (§5)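 Athymic nude mice received one dose, either iv 10 mg/kg in 2% DMA/10% PEG400/88% of 40% HPBCD in water, or po 50 mg/kg in 2% Klucel LF/0.1% Tween 80. Retro-orbital or terminal cardiac blood was drawn from 1 min (iv) or 5 min (po) to 24 h into EDTA. Plasma was analysed by LC-MS/MS. Composite parameters were obtained by non-compartmental analysis, with AUC extrapolated to infinity.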

[9] = Cmax in athymic nude mouse at 50 mg/kg, po; type: ADME, organism-based; set-up: dose 50 mg/kg, route oral; settings: in vivo; method in brief: as §5
[10] = molecular target: Platelet-derived growth factor receptor (Homo sapiens, UniProt P09619+P16234); test: Inhibition of human recombinant His-tagged intracellular domain of PDGFR using biotin-EEEEYFELV as substrate by HTRF assay
[11] = AUC in C57/BL6 mouse at 25 mg/kg, po bid for 5 days; type: ADME, organism-based; set-up: dose 25 mg/kg, route oral; settings: plasma; method in brief: as §2
[12] = Oral bioavailability in Wistar rat at 50 mg/kg; type: ADME, organism-based; settings: in vivo; method in brief: as §4
Mus musculus [13] = test: Antiangiogenic activity in C57/BL6 mouse cornea assessed as inhibition of VEGF-induced angiogenesis at 100 mg/kg, po bid for 7 days by corneal pocket assay relative to control; type: functional; settings: 168 h
Method in brief: (§6)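 VEGF-impregnated pellets were implanted in corneas of female C57/BL6 mice aged 5–7 weeks. Oral twice-daily dosing started the same day and ran 7 days. The area of vascularization was then quantitated relative to animals given vehicle (2% Klucel LF, 0.1% Tween 80 in water).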

[14] = molecular target: Cyclin-dependent kinase 1/cyclin B1 (Homo sapiens, UniProt P06493); test: Inhibition of CDK1/cyclin B by IMAP assay; type: protein-complex assay; method in brief: as §3
Mus musculus [15] = test: Antiangiogenic activity in C57/BL6 mouse cornea assessed as inhibition of VEGF-induced angiogenesis at 50 mg/kg, po bid for 7 days by corneal pocket assay relative to control; type: functional; settings: 168 h; method in brief: as §6
Mus musculus [16] = test: Antiangiogenic activity in C57/BL6 mouse cornea assessed as inhibition of bFGF-induced angiogenesis at 100 mg/kg, po bid for 5 days by corneal pocket assay relative to control; type: functional; settings: 120 h
Method in brief: (§7)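 bFGF-impregnated pellets were implanted in corneas of female C57/BL6 mice aged 5–7 weeks. Oral dosing twice daily began the same day for 5 days. The neovascularized area was quantitated against vehicle-treated animals (2% Klucel LF, 0.1% Tween 80 in water).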

Mus musculus [17] = test: Antiangiogenic activity in C57/BL6 mouse cornea assessed as inhibition of VEGF-induced angiogenesis at 25 mg/kg, po bid for 7 days by corneal pocket assay relative to control; type: functional; settings: 168 h; method in brief: as §6
MDA-MB-435 = test: Antiproliferative activity against human MDA-MB-435 cells
[18] = Tmax in C57/BL6 mouse at 50 mg/kg, po bid for 5 days; type: ADME, organism-based; set-up: dose 50 mg/kg, route oral; settings: in vivo; method in brief: as §2
[19] = AUC in Wistar rat at 50 mg/kg, po; type: ADME, organism-based; set-up: dose 50 mg/kg, route oral; settings: plasma; method in brief: as §4
[20] = molecular target: Fibroblast growth factor receptor (Homo sapiens, UniProt P22607+P11362+P22455+P21802); test: Inhibition of human recombinant GST-tagged intracellular domain of FGFR using biotin-EEEEYFELV as substrate by HTRF assay
[21] = Tmax in Wistar rat at 50 mg/kg, po; type: ADME, organism-based; set-up: dose 50 mg/kg, route oral; settings: in vivo
Method in brief: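 Wistar rats, single oral dose 50 mg/kg as suspension in 2% Klucel LF, 0.1% Tween 80 in water, 5 mL/kg. Jugular catheter blood at 5, 15, 30 min and 1, 3, 6, 12, 24, 48 h; EDTA plasma, LC-MS/MS. Tmax taken from concentration–time profiles; individual-animal parameters averaged.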

[22] = Cmax in C57/BL6 mouse at 50 mg/kg, po bid for 5 days; type: ADME, organism-based; set-up: dose 50 mg/kg, route oral; settings: in vivo; method in brief: as §2
RKO = test: Antiproliferative activity against human RKO cells
HUVEC = test: Antiangiogenic activity in HUVEC assessed as inhibition of bFGF-induced cell proliferation; settings: Homo sapiens
[23] = molecular target: Tyrosine-protein kinase Fyn (Homo sapiens, UniProt P06241); test: Inhibition of Fyn by IMAP assay
Method in brief: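 IMAP fluorescence-polarisation assay: kinase activity read as phosphorylated fluorescent peptide substrate binding preferentially to immobilised metal beads. Reactions run with ATP at three times the Km.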

Mus musculus [24] = test: Antiangiogenic activity in C57/BL6 mouse cornea assessed as inhibition of bFGF-induced angiogenesis at 25 mg/kg, po bid for 5 days by corneal pocket assay relative to control; type: functional; settings: 120 h; method in brief: as §7
[25] = molecular target: Protein kinase C alpha type (Homo sapiens, UniProt P17252); test: Inhibition of PKCalpha by IMAP assay; method in brief: as §3
[26] = Tmax in C57/BL6 mouse at 100 mg/kg, po bid for 5 days; type: ADME, organism-based; set-up: dose 100 mg/kg, route oral; settings: in vivo; method in brief: as §2
Mus musculus [27] = test: Dose normalized AUC in C57/BL6 mouse at 50 mg/kg, po bid for 5 days; type: ADME, organism-based; set-up: dose 50 mg/kg, route oral; settings: in vivo, 120 h; method in brief: as §2
[28] = AUC in C57/BL6 mouse at 100 mg/kg, po bid for 5 days; type: ADME, organism-based; set-up: dose 100 mg/kg, route oral; settings: plasma; method in brief: as §2

Cyclin-dependent kinase 1/cyclin B1, sequence (P06493 whole entry): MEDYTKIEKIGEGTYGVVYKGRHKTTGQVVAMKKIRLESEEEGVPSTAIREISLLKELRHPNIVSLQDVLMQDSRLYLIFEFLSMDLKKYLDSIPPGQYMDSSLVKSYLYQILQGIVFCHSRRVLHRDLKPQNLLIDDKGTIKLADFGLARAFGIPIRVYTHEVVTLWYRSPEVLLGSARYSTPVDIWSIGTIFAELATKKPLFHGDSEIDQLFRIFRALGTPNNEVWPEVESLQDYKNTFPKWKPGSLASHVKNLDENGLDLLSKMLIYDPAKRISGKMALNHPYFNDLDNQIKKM
Cyclin-dependent kinase 1/cyclin B1, sequence (P14635 whole entry, further chain): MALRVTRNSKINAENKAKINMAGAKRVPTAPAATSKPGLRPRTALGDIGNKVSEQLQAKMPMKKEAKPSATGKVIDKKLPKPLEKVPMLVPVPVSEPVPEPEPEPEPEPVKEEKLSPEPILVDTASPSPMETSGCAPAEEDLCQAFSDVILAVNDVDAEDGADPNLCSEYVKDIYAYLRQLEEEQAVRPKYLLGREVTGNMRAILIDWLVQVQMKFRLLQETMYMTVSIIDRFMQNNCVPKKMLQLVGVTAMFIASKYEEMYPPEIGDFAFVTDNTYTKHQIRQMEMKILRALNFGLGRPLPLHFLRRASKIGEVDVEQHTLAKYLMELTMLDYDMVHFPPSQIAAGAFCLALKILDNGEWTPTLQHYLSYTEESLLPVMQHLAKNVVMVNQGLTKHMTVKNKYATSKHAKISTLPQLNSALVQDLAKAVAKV
Protein kinase C delta type, sequence (Q05655 whole entry): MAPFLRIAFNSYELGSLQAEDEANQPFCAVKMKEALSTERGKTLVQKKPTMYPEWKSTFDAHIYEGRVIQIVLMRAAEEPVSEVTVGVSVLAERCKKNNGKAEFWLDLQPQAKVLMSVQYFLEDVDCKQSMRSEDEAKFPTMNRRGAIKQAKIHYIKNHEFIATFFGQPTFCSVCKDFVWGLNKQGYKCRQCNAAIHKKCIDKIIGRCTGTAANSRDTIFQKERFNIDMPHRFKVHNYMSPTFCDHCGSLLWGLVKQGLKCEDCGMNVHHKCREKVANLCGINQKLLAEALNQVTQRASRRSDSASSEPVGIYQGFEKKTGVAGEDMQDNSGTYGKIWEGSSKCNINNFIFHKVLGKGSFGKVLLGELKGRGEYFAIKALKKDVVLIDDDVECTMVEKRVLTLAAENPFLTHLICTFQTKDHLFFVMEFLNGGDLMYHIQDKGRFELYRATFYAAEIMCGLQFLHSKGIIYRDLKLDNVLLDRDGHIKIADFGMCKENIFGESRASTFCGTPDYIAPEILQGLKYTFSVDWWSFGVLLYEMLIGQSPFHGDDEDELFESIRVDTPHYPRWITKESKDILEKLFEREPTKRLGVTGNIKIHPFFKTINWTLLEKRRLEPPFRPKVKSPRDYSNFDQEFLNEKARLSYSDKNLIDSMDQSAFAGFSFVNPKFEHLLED
Epidermal growth factor receptor, sequence (P00533 whole entry, the tested form may be a part): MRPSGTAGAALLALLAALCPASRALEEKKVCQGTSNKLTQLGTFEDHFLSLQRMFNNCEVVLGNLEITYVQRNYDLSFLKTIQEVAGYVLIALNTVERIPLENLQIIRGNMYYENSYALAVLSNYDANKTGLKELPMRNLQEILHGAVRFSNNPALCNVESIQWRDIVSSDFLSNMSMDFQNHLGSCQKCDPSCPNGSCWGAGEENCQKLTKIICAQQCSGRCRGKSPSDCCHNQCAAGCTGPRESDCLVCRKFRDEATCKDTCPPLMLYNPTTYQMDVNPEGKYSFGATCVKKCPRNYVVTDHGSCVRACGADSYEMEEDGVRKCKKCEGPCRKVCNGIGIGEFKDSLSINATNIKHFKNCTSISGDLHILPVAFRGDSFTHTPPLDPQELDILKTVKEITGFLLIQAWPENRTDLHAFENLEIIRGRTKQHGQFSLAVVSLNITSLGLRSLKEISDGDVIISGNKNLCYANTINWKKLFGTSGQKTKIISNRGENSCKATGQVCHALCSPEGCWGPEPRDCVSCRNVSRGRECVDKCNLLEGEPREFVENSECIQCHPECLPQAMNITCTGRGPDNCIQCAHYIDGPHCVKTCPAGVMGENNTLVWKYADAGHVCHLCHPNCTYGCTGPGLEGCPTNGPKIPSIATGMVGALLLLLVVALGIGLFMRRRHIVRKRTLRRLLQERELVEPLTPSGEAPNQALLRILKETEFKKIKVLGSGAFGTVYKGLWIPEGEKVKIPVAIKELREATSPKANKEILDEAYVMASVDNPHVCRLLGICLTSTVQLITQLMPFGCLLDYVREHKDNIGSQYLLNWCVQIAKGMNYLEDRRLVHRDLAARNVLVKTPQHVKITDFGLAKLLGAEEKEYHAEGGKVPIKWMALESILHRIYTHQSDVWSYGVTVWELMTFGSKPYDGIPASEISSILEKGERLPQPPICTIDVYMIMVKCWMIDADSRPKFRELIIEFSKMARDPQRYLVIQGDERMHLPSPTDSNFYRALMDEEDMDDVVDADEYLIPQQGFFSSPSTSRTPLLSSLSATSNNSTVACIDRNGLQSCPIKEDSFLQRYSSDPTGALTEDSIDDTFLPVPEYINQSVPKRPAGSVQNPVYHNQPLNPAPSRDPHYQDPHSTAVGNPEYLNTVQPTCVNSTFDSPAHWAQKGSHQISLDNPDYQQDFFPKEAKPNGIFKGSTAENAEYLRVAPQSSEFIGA
Tyrosine-protein kinase Fyn, sequence (P06241 whole entry): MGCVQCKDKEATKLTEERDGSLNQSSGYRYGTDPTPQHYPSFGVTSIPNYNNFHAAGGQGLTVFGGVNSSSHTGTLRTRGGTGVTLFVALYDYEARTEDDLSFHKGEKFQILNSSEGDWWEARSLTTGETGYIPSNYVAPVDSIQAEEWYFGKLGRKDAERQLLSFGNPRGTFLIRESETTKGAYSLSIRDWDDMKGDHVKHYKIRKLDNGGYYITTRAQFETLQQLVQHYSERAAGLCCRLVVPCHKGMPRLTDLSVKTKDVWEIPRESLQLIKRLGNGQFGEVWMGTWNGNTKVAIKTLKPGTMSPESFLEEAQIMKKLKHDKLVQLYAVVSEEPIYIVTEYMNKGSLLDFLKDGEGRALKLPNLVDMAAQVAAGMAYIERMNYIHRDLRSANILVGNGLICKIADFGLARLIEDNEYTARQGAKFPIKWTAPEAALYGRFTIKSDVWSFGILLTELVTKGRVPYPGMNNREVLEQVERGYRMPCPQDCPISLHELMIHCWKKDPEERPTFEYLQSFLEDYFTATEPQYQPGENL

AUC/dose (Mus musculus [1]): 1458 ng·h/mL/mg/kg | Tmax [2]: 30 min | IC50 [3]: 0.31 µM | Tmax [4]: 30 min | Vd [5]: 5.3 L/kg | IC50 [6]: > 125 µM | half-life [7]: 360 min | bioavailability [8]: 93% | Cmax [9]: 16500 ng/mL | IC50 [10]: 0.033 µM | AUC at 120 h [11]: 30000 ng·h/mL | bioavailability [12]: 65% | IC50 [14]: > 125 µM | IC50 (MDA-MB-435): 4.2 µM | Tmax [18]: 30 min | AUC [19]: 26500 ng·h/mL | IC50 [20]: 0.029 µM | Tmax [21]: 318 min | Cmax [22]: 28400 ng/mL | IC50 [23]: 0.322 µM | IC50 [25]: > 125 µM | Tmax [26]: 30 min | AUC/dose (Mus musculus [27]): 1510 ng·h/mL/mg/kg | AUC at 120 h [28]: 150000 ng·h/mL
Compound: COc1ccc(N2Cc3cnc(Nc4ccccc4)nc3N([C@@H]3CC[C@@H](O)C3)C2=O)cc1 (racemic)
inhibition in vivo at 100 mg/kg (Mus musculus [13]): 99% | inhibition in vivo at 50 mg/kg (Mus musculus [15]): 91% | inhibition in vivo at 100 mg/kg (Mus musculus [16]): 97% | inhibition in vivo at 25 mg/kg (Mus musculus [17]): 81% | IC50 (RKO): 2.3 µM | IC50 (HUVEC): 0.15 µM | inhibition in vivo at 25 mg/kg (Mus musculus [24]): 72%
